Measurements from ChEMBL document CHEMBL1135993, “4,5-diphenyltriazol-3-ones: openers of large-conductance Ca(2+)-activated potassium (maxi-K) channels” (J Med Chem, 2002).

Target: Calcium-activated potassium channel subunit alpha-1 (Mus musculus) (UniProt Q08460)
Assay: Percent opening of mouse maxi-K channel expressed in xenopus oocyte at a concentration of 20 umolar under voltage clamp.
Type: functional
Conditions: Xenopus laevis oocytes
Procedure, shortened: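 Xenopus laevis oocytes injected with mSlo cRNA 2–6 days before recording, kept at 17 °C in ND96 (mM: NaCl 90, KCl 1.0, CaCl2 1.0, MgCl2 1.0, HEPES 5.0, pH 7.5) with 5% horse serum and penicillin/streptomycin. Two-electrode voltage clamp, steps 500–750 ms, +20 mV increments from −60 mV holding to +140 mV. Compound gravity-perfused at 20 μM. Iberiotoxin-sensitive outward current expressed as percent of control; mean of ≥5 oocytes.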

Chain of Calcium-activated potassium channel subunit alpha-1 (Mus musculus) (Q08460 whole entry): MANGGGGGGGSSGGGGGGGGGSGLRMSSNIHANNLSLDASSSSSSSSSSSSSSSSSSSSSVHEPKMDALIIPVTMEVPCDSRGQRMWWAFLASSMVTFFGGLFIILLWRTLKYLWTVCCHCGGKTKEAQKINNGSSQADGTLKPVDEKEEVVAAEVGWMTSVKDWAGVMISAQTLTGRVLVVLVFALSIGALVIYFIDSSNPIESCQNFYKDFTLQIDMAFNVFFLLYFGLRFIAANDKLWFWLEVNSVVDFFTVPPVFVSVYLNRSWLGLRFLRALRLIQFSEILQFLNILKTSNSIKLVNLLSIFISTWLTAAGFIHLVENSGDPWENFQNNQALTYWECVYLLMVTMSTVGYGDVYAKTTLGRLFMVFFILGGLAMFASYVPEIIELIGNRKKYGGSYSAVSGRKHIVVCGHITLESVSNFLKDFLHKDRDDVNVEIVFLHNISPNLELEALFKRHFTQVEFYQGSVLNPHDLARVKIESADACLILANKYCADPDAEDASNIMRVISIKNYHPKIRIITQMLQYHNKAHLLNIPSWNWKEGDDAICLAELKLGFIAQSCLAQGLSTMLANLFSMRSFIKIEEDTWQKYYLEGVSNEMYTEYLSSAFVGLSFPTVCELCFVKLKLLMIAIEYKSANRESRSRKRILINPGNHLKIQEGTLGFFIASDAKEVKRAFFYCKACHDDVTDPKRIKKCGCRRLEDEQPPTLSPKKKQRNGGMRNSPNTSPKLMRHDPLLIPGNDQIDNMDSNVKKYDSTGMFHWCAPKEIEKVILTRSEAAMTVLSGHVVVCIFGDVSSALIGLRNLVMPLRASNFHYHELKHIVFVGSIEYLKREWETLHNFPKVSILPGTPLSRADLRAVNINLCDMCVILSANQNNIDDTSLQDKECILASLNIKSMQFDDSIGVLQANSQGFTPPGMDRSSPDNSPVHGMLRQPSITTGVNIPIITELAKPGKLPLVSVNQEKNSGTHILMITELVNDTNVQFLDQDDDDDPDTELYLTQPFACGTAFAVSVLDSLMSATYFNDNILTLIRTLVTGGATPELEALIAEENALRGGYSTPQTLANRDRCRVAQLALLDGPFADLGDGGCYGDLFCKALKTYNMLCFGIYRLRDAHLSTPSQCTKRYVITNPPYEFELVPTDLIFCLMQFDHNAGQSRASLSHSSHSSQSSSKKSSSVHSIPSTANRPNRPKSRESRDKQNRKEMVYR

Structure (SMILES) | Activity [%]
Oc1ccc(Cl)cc1-n1c(O)nnc1-c1ccccc1C(F)(F)F | 107
Oc1ccc(Cl)cc1-n1c(S)nnc1-c1ccc(C(F)(F)F)cc1 | 128
O=c1onc(-c2ccc(C(F)(F)F)cc2)n1Cc1cc(Cl)ccc1O | 101
Oc1ccc(Cl)cc1-n1c(O)nnc1-c1cccc(C(F)(F)F)c1 | 138
Oc1ccc(Cl)c(-n2c(O)nnc2-c2ccc(C(F)(F)F)cc2)c1 | 101
O=c1[nH]c2cc(C(F)(F)F)ccc2n1-c1cc(Cl)ccc1O | 132
O=c1[nH]c2cc(C(F)(F)F)ccc2n1-c1cc(C(F)(F)F)ccc1O | 116
Oc1ccc(Cl)cc1Cc1nccn1-c1ccc(C(F)(F)F)cc1 | 105
O=c1onc(-c2cc(C(F)(F)F)cc(C(F)(F)F)c2)n1-c1cc(Cl)ccc1O | 92
Oc1ccc(Cl)cc1-n1c(O)nnc1-c1cc(C(F)(F)F)cc(C(F)(F)F)c1 | 159
Oc1ccc(Cl)cc1Cc1nnc(O)n1-c1ccc(C(F)(F)F)cc1 | 84
Oc1ccc(-n2c(O)nnc2-c2ccc(C(F)(F)F)cc2)cc1Cl | 99
Oc1ccc(Cl)cc1-n1c(O)nnc1-c1ccc(C(F)(F)F)cc1 | 121
Nc1nnc(-c2ccc(C(F)(F)F)cc2)n1-c1cc(Cl)ccc1O | 117
Oc1ccc(Cl)cc1-c1nnc(O)n1-c1ccc(C(F)(F)F)cc1 | 123
Oc1ccc(Cl)cc1-n1cncc1-c1ccc(C(F)(F)F)cc1 | 126
Oc1ccc(Cl)cc1-n1c(O)nnc1-c1ccc(F)cc1 | 118
Oc1ccc(Cl)cc1-n1cnnc1-c1ccc(C(F)(F)F)cc1 | 102
Oc1ccc(Cl)cc1-n1c(O)nnc1Cc1ccc(C(F)(F)F)cc1 | 125
Oc1ccc(Cl)cc1-c1nnc(O)n1Cc1ccc(C(F)(F)F)cc1 | 128
Oc1ccc(Cl)cc1-n1c(O)nnc1-c1ccccc1 | 101
Oc1ccc(Cl)cc1Cn1c(O)nnc1-c1ccc(C(F)(F)F)cc1 | 109
Cn1nc(-c2ccc(C(F)(F)F)cc2)n(-c2cc(Cl)ccc2O)c1=O | 93
